# In the library only some 3.9% were active in any assay of this set; here they are far more common.
# TAAR1 ag – human TAAR1 agonists, primary screen, Fluo-8 calcium fluorescence, CHO RD-HGA16 cells | Trace amine-associated receptor 1 (Homo sapiens), Q96RJ0 | activation, % at 3 µM | actives 0.99% (n = 360,000) | vehicle wells 0%, saturating PEA agonist 100%;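 active = activation above the mean activation of all test compounds in the run plus 3 SD, cut at about 38% in these data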
# Target sequence (Q96RJ0 whole entry, looked up): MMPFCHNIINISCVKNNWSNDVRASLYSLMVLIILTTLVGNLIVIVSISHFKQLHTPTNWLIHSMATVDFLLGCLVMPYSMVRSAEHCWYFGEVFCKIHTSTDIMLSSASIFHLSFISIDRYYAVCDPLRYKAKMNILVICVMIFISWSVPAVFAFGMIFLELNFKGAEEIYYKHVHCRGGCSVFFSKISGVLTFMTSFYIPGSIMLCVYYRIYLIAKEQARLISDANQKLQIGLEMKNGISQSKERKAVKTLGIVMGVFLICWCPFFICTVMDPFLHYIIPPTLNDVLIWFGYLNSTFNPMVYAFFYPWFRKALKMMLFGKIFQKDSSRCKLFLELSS
#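 Test system: RD-HGA16 (CHO) cells co-expressing Gα16 and hTAAR1; dosing: one-point dosing at 3 µM (nominal); timing: 17-24 h seeding, 75 min 37 °C dye, 30 min RT; signal: kinetic Fluo-8 calcium fluorescence; read-out basis: % activation relative to PEA EC100 response; controls: DMSO and PEA EC100; replicates: n 1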
# OX1R antag-1 – OX1R (HCRTR1) antagonists, primary screen, fluorescence, CHO/OX1R cells, Fluo-8 calcium, orexin A; Fluo-8 calcium fluorescence; Orexin/Hypocretin receptor type 1 (Homo sapiens), O43613; AID 434989, 2010; actives 0.43% (n = 330,000); inhibition, % at 5 µM;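 active = inhibition above its plate's threshold, mean inhibition of all tested compounds on the plate plus 3 SD, cut at about 37% in these data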;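 note: 0% = orexin A challenge wells and 100% = SB-334867-A antagonist wells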
# OX1R antag-2 – antagonists of human orexin 1 receptor (OX1R). Orexin/Hypocretin receptor type 1 (Homo sapiens), O43613. OX1R-expressing cells, FRET antagonist read-out. inhibition, % at 6.6 µM. actives 1.8% (n = 330,000). AID 485270, 2010; in the data active = inhibition mostly above about 38%, no sharp cut-off; inactive = mostly below about 40%;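 note: 0% = agonist challenge alone and 100% = reference antagonist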
# CHO parental Ca – ATP-evoked calcium signal inhibitors, parental CHO, primary screen, counter-screen for OX1R antagonist project, cell-based, fluorescence, Fluo-8 calcium dye | parental CHO-K1, ATP-induced calcium, Fluo-8 fluorescence | inhibition, % at 5.6 µM | actives 0.63% (n = 330,000);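 active = inhibition above that plate's mean sample inhibition plus 3 SD, cut at about 26% in these data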;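 note: 0% = ATP-challenged DMSO wells and 100% = DMSO wells without ATP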
#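 Test system: untransfected parental CHO cell line. Compound: one dose, 5.6 µM nominal. Detection: intracellular calcium via Fluo-8 no-wash fluorescent dye. Measure: % inhibition. Benchmarks: ATP-challenged DMSO wells low, unchallenged DMSO wells high.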
# TAAR1 antag – human TAAR1 antagonists, primary screen, Fluo-8 calcium fluorescence, CHO RD-HGA16 cells | Trace amine-associated receptor 1 (Homo sapiens), Q96RJ0 | actives 1.5% (n = 360,000) | antagonist | inhibition, % at 3 µM;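 active = inhibition above a per-plate cutoff, the mean inhibition of test compounds on that plate plus 3 SD, cut at about 49% in these data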;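 note: 0% = DMSO plus EC80 beta-PEA response and 100% = DMSO alone without agonist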
#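 Test system – hTAAR1-expressing CHO RD-HGA16 cells, Gα16-coupled · Reagent – β-PEA at EC80 concentration, post-compound challenge · Compound dosing – 3 µM, single point · Timing – 140 s kinetic read after compound, 140 s after agonist · Detection – Fluo-8 intracellular calcium dye fluorescence, real-time kinetic reads · Control set – DMSO and EC80 PEA controls · Repeats – n of 1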
# Active calls of the source: *; x = no result given.
SMILES,TAAR1 ag,OX1R antag-1,OX1R antag-2,CHO parental Ca,TAAR1 antag
COc1ccc(CNC(=O)c2ccc(-c3c(C)noc3C)c3ccoc23)cc1OC,-2,x,x,x,-36
O=C1CCCCC1Nc1ccc2ccccc2c1 (centres undefined),0,x,x,x,-11
Cc1nc2ccc(-c3nc4ccc(N)cc4[nH]3)cc2[nH]1,6,-14,12,-7,-5
CCOC(=O)c1cc2c(=O)n3ccccc3nc2n(Cc2ccco2)c1=NC(=O)c1ccccc1OCC,3,-21,38*,-9,-18
COc1ccc(CC(=O)Nc2cccc(S(=O)(=O)N3CCCCCC3)c2)cc1OC,15,4,23,49*,35
COc1ccc(CNC(=O)CCNS(=O)(=O)c2cccc3nsnc23)cc1,1,-15,46,-6,9
S=C(NCc1ccco1)NCC1CCCO1 (centres undefined),16,-7,22,-13,2
O=c1nc(Oc2ccccc2)nc2ncccn12,8,x,x,x,-28
Cc1cc(NC(=O)CCC(=O)N(Cc2ccco2)C(C(=O)NC2CCCC2)c2ccccc2)no1 (centres undefined),0,5,39,-7,-8
Cc1ccc([N+](=O)[O-])cc1NC(=O)C(Sc1ccccc1)c1ccccc1 (centres undefined),2,11,24,2,52*
COc1ccc(CNC(=O)Nc2ccc(C)cc2)cc1,-1,22,11,37*,1
CCN=C1NC(c2ccc(F)cc2)C(C(=O)OC)=C(C)N1Cc1ccc(C(F)(F)F)cc1 (centres undefined),28,x,x,x,45
O=C(c1ccc2ncsc2c1)N1CCN(c2ccc(O)cc2)CC1,7,-21,18,-20,10
O=C(c1cccc([N+](=O)[O-])c1)c1ccc2c(c1)C(=O)NC2=O,5,-1,54*,10,8
CC(C)C(C(=O)Nc1nccs1)c1ccc(Cl)cc1 (centres undefined),28,-11,3,-22,6
Cc1ccc(-c2noc(CCC(=O)NC3CCCC3)n2)cc1,0,-6,5,-8,-3
OC(COc1ccccc1Cl)CN1CCN(CC(O)COc2ccccc2Cl)CC1 (centres undefined),29,-18,12,-9,50*
CCOC(=O)c1ccc(NC(=O)c2cc3c(s2)CCC3)cc1,0,-5,70*,-7,-47
COC(=O)[C@]12C[C@H](CC(=O)NCc3ccc(C)o3)C(=O)N(Cc3ccc4c(c3)OCO4)C1=C[C@H](COCc1ccccc1)O[C@@H]2C,-1,x,x,x,-22
Cc1cc(S(=O)(=O)NCc2ccncc2)c(C)cc1Br,2,12,26,46*,3
Nc1nc(CSc2nc3ccccc3s2)nc(Nc2ccccc2)n1,x,60*,92*,-30,x
CN(C)S(=O)(=O)c1cccc(N=c2scc(-c3ccc4c(c3)NC(=O)CO4)n2CC2CCCO2)c1 (centres undefined),27,-1,16,10,53*
COc1cc(-c2nnc(COC(=O)C3c4ccccc4Oc4ccccc43)o2)cc(OC)c1OC,6,-12,43*,-13,40
O=C(/C=C/c1ccc([N+](=O)[O-])s1)N1CCCC1,4,-18,52*,-15,-1
CCCCN1C(=O)C(=O)N(CC(=O)c2ccc3c(c2)CCCC3)C1=O,0,-31,2,-24,6
SMILES,TAAR1 ag,OX1R antag-1,OX1R antag-2,CHO parental Ca,TAAR1 antag
C=CCOC(=O)C(C#N)c1nc2ccccc2nc1N1CCN(c2ccccc2OC)CC1 (centres undefined),8,-21,23,-31,49*
CSc1nc(N)nc(SCC(=O)Nc2cccc(F)c2)c1C#N,13,16,39,62*,40
CC(C)CC1C(=O)N(Cc2cn(CCC3OCCO3)nn2)CCS(=O)(=O)N1Cc1ccc(-c2ccc(F)cc2)cc1 (centres undefined),9,x,x,x,54*
Cc1cc(C(=O)NC2CCCc3c2cnn3-c2ccc(C)c(C)c2)n(C)n1 (centres undefined),2,12,43,45*,7
NC(c1csc(Nc2nccc(C(F)(F)F)n2)n1)C1CCCCC1 (centres undefined),44*,x,x,x,30
CCOC(=O)[C@]12CCCC=C1N(Cc1cccc3ccccc13)C(=O)[C@H](CC(=O)NCCCCc1ccccc1)C2,8,x,x,x,-10
C[C@@H]1C(=O)N(c2ccccc2)[C@@H]1c1ccncc1,3,-15,3,-11,9
Cc1cc(C)n2nc(-c3sccc3-n3c(C)ccc3C)cc2n1,4,33,76*,-16,-6
O=C(CNC(=O)Cc1ccccc1)N=Nc1c(O)[nH]c2ccccc12,-3,-17,45*,0,3
O=C(Cc1cccs1)N1CCN=C1SCc1ccc(Br)cc1,2,-22,1,-3,-10
C/C(=N\Nc1ccc([N+](=O)[O-])cc1)c1ccc(-n2nncc2C)cc1,15,-15,16,-6,57*
CCc1nnc(NC(=O)C2CCCN2S(=O)(=O)c2ccc(C)cc2)s1 (centres undefined),4,-36,44,-42,8
Cc1cc2c(c(=O)o1)[C@@]1(C(=O)N(C)c3cccc(Br)c31)C1=C(CCCC1=O)O2,2,x,x,x,-22
O=C(O)Cc1ccc(NC(=O)CCN2C(=O)c3ccc([N+](=O)[O-])cc3C2=O)cc1,-1,x,x,x,14
Cc1ccccc1CSCC(=O)c1c(N)n(CC(C)C)c(=O)n(C)c1=O,29,-20,24,-9,41
S=c1[nH]nc(-c2cccs2)n1/N=C/c1c(Cl)cccc1Cl,48*,51*,108*,34*,53*
CCCC(=O)N1CCC1(C)C(=O)NS(=O)(=O)c1cccc(C)c1 (centres undefined),1,x,x,x,-13
COc1cccc(NC(=O)c2ccc3nc(C)c(N(C)Cc4ccc(NC(C)=O)cc4)n3c2)c1,2,x,x,x,0
Cc1cc(C)cc(NC(=O)c2ccc(CSc3nnc(C)s3)cc2)c1,13,-1,8,-3,66*
COc1cc(C(=O)N/N=C/c2ccc3c(c2)c2ccccc2n3C)ccc1O,2,x,x,x,13
O=C(CN1C(=O)c2ccc([N+](=O)[O-])cc2C1=O)NCc1ccc(C(=O)O)cc1,2,-12,62*,0,-4
COc1ccccc1NCC(=O)N/N=C/c1c(O)ccc2ccccc12,7,-12,10,3,20
